Assay outcomes as filed in PubChem.
H69AR inhibit: growth inhibitors of human H69AR lung tumor cells. hit rate 6% among 85,000. H69AR lung tumor viability, ATP luminescence, 72 h; hits give low values. viability, % at 10 µM;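 active = viability at or below 40%; inactive = viability above 40%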;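 also: multidrug resistant small cell line overexpressing MRP-1 efflux transporter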
HCT116 bCat-KO: beta-catenin-lacking colon tumor cell growth suppression; hit rate 1.5% among 140,000; viability, % at 10 µM; HCT116 beta-catenin knockout viability, CellTiter-Glo, 60 h; hits give low values;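 active = viability at or under a set limit, the compound median less 4 SD, cut at about 6% in these data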
Fibroblast inh: blocks proliferation of human lung fibroblasts; LL 47 human lung fibroblast viability, ATP luminescence; hits give low values; viability, % at 10 µM; hit rate 1.1% among 85,000; AID 719;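 active = viability at or below 50% in the single dose screen; inactive = viability above 50%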;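 also: compound exposure lasted 72 h before the ATP readout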
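Signal: luminescent ATP detection, CellTiter-Glo; assay system: LL 47 human lung fibroblasts; input: 1,150 cells/well; incubation: overnight cell rest, 72 h compound treatment at 37 °C; measure: % viability versus median cells-only luminescence; medium: IMEM growth medium with 15% fetal bovine serum; dosing: compound addition at 0.1% DMSO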
HCT116 PTEN-null: growth suppressors of cells with PTEN tumor suppressor deletion. HCT116 PTEN-null viability, CellTiter-Glo, 60 h; hits give low values. viability, % at 10 µM. hit rate 1.2% among 140,000. AID 827;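 active = viability at or below a set limit, 4 SD under the median of all tested compounds, cut at about 3.7% in these data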;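 also: PTEN knockout HCT116 line with beta catenin targeted HCT116 as companion control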
HUVEC prolif 384: human endothelial cell proliferation inhibition. HUVEC proliferation, CellTiter-Glo luminescence, 72 h; hits give low values. viability, % at 10 µM (by protocol). hit rate 1.1% among 86,000. AID 648;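 active = viability at or below 30%; inactive = viability above 30%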
Each line names hits and unclear results; the compound was inactive in the other large screens. Many of the other results were omitted from the sample, so hits are more common in it than they were.

Cn1c(=O)n(C)c2cc([N+](=O)[O-])c(N3CCN(S(=O)(=O)c4ccccc4)CC3)cc21	none (no result: H69AR inhibit, Fibroblast inh, HUVEC prolif 384)
NC(=O)C1CCN(CC(=O)Nc2cccc(C(=O)Nc3cccc(C(F)(F)F)c3)c2)CC1	none (no result: H69AR inhibit, Fibroblast inh, HUVEC prolif 384)
O/N=C1\CC/C(=N\O)c2nn(-c3ccccc3Cl)nc21	Fibroblast inh 47 (no result: H69AR inhibit)
CCC1CCc2c(sc(NC(=O)c3ccoc3C)c2C(N)=O)C1 (stereo not drawn)	H69AR inhibit 35
COc1ccc(CC(=O)Nc2ccc(-c3noc(COc4ccccc4C)n3)cc2)cc1	none
CNC(=O)/C(=C\c1ccc2c(c1)OCO2)NC(=O)c1ccc(Br)cc1	none (no result: H69AR inhibit, Fibroblast inh, HUVEC prolif 384)
N#CCc1nc2c3c4c(sc3ncn2n1)CCCC4	HUVEC prolif 384 16.3
CC(Nc1nc(N2CCN(S(C)(=O)=O)CC2)nc2ccccc12)c1ccccc1 (stereo not drawn)	HUVEC prolif 384 14
Cc1c2ccccc2nc2c(F)c(NCCO)c(F)c(F)c12	none (no result: H69AR inhibit, Fibroblast inh, HUVEC prolif 384)
COc1ccc(Nc2nc(N3CCCC3)nc3ccccc23)c(OC)c1	H69AR inhibit 2.1, HCT116 bCat-KO 1.4, HCT116 PTEN-null 1.4
Cc1cc(NCCCO)n2c(nc3ccccc32)c1C#N	none (no result: H69AR inhibit, Fibroblast inh, HUVEC prolif 384)
Cc1ccc2[nH]c(=O)c(CN(Cc3ccc4c(c3)OCO4)Cc3nnnn3C3CCCC3)cc2c1	H69AR inhibit 11
O=C(CSc1nnc(-c2cccs2)n1-c1ccccc1)NCC1CCCO1 (stereo not drawn)	none
CCOc1ccc(C2/C(=C(\O)c3c(C)[nH]c(C(=O)OC)c3C)C(=O)C(=O)N2CCN(C)C)cc1 (stereo not drawn)	HCT116 bCat-KO 0.7, HCT116 PTEN-null 0.7
C=C(c1ccc(OC)cc1)c1ccc(OC)cc1	H69AR inhibit 32
O=C(/C=C/c1ccc(Br)cc1)NC(=S)NNC(=O)c1ccco1	H69AR inhibit 36
Cc1ccc(N/C=C/C(=O)c2sc(-c3ccccc3)nc2C)cc1	none (no result: H69AR inhibit, Fibroblast inh, HUVEC prolif 384)
COc1cc(NC(=O)CSc2nc3ccccc3c(=O)n2C)ccc1NC(=O)c1ccco1	H69AR inhibit 24
CC1CCN(c2c(NCc3ccc(C(=O)N4c5ccccc5CC4C)cc3)c(=O)c2=O)CC1 (stereo not drawn)	H69AR inhibit 34
CCn1c(SCC(=O)Nc2ccc(NC(=O)c3ccco3)c(OC)c2)nc2ccccc2c1=O	H69AR inhibit 10
CCOc1cc(/C=N/NC(=O)C(=O)NCCCOC(C)C)cc(Br)c1O	none (no result: H69AR inhibit, Fibroblast inh, HUVEC prolif 384)
O=C(CSC1=NCCN1)NC1CCCCCC1	none
COc1ccc(C2=CC(c3c(C)nn(-c4ccccc4)c3Cl)n3nnnc3N2)cc1OC (stereo not drawn)	H69AR inhibit 24
O=S1(=O)N=C(Nc2ccc(O)c(CN3CCCCC3)c2)c2ccccc21	H69AR inhibit 33 (no result: Fibroblast inh)
COCCOC(=O)c1[nH]c2c(c1C)C(=O)CC(c1ccco1)C2 (stereo not drawn)	H69AR inhibit 26
Cc1cc(C(=O)NCCC(c2ccccc2)c2ccccc2)c(C)o1	none (no result: H69AR inhibit, Fibroblast inh, HUVEC prolif 384)
COc1cccc(C(=O)Oc2c(CN3CCOCC3)cc(Cl)c3cccnc23)c1	H69AR inhibit 1.5, HCT116 bCat-KO 1.6, Fibroblast inh 6.5, HCT116 PTEN-null 1.4
O=C(Nc1cccc(C(F)(F)F)c1)Nc1ccc(N2CCCC2)c(S(=O)(=O)Nc2ccccc2Cl)c1	HCT116 bCat-KO 1.5, HCT116 PTEN-null 1.5 (no result: H69AR inhibit, Fibroblast inh, HUVEC prolif 384)
C=CCc1cccc(/C=N/NC(=O)CNc2cccc3ccccc23)c1O	HCT116 bCat-KO 3.2, HCT116 PTEN-null 1.8 (no result: H69AR inhibit, Fibroblast inh, HUVEC prolif 384)
Fc1ccccc1CSc1ncnc2sc3c(c12)CCCC3	none (no result: H69AR inhibit, Fibroblast inh, HUVEC prolif 384)
N#CCCn1nnc2ccccc21	HCT116 bCat-KO 6.0
O=C(Nc1cccnc1)c1ccc(Oc2ccccc2)cc1	Fibroblast inh 11
CCOC(=O)CN1C(=O)N[C@H](c2ccc(Br)cc2)C(C(C)=O)=C1C	none (no result: H69AR inhibit, Fibroblast inh, HUVEC prolif 384)
COc1ccc([N+](=O)[O-])cc1NC(=O)Cc1ccc(Cl)cc1	none (no result: H69AR inhibit, Fibroblast inh, HUVEC prolif 384)
CCOC(=O)c1[nH]c2c(c1C)C(=O)CC(c1ccco1)C2 (stereo not drawn)	none
CCCc1nc(SCC(=O)NCc2ccc3c(c2)OCO3)c2c(=O)n(C)c(=O)n(C)c2n1	H69AR inhibit 13 (no result: HCT116 bCat-KO, HCT116 PTEN-null)
COc1ccc(-c2cc(C(F)(F)F)n3nc(C(=O)NCc4ccco4)cc3n2)cc1	none
CCOC(=O)C1=C(C)Nc2nc3ccccc3n2C1c1ccccc1 (stereo not drawn)	H69AR inhibit 11.1
CC(C)n1c(SCC(=O)N2c3ccccc3CCc3ccccc32)nc2c1c(=O)n(C)c(=O)n2C	H69AR inhibit 20 (no result: HCT116 bCat-KO, HCT116 PTEN-null)
Cc1cccnc1NC(=O)c1c(O)c2ccccc2n(C)c1=O	H69AR inhibit 5.4
Cc1ccsc1C1Nc2ccc3ncccc3c2C2=C1C(=O)CCC2 (stereo not drawn)	none (no result: H69AR inhibit, Fibroblast inh, HUVEC prolif 384)
CN(c1ccccc1)c1nc(N2CCCC2)nc(-n2ccnc2)n1	H69AR inhibit 39.5
